Format in all cases: functional
For assay [1], the system named is MDA-MB-468. Nature of the assay: Cytotoxicity against human MDA-MB-468 cells assessed as growth inhibition at 10 uM after 48 hrs by SRB assay. Conditions: MDA-MB-468, 48 h, read-out: GI. In a few lines: (§1)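 Single-dose screen at 10µM across the sixty-cell-line panel. Percentage growth is derived from SRB-stain OD taken just before compound exposure, after 48 hrs exposure, and in vehicle-treated controls. Negative values indicate cytotoxicity.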
For orientation: Sulforhodamine B stains cellular protein and so reports cell mass.

The subject of assay [2] is TK-10. As to the kind of experiment: Cytotoxicity against human TK10 cells assessed as growth inhibition at 10 uM after 48 hrs by SRB assay. Conditions: TK-10, 48 h, read-out: GI. In a few lines:
as §1

Assay [3] has as its system A498. As to the kind of experiment: Cytotoxicity against human A498 cells assessed as growth inhibition at 10 uM after 48 hrs by SRB assay. Conditions: A498, 48 h, read-out: GI. In a few lines:
as §1

Assay [4] in a line: Cytotoxicity against human OVCAR5 cells assessed as growth inhibition at 10 uM after 48 hrs by SRB assay. Conditions: OVCAR-5, 48 h, read-out: GI. In a few lines: as §1
The subject of assay [5] is NCI-H226. Nature of the assay: Cytotoxicity against human NCI-H226 cells assessed as growth inhibition at 10 uM after 48 hrs by SRB assay. Conditions: NCI-H226, 48 h, read-out: GI. Summed up: as §1
The subject of assay [6] is MDA-MB-468. As to the kind of experiment: Cytotoxicity against human MDA-MB-468 cells after 48 hrs by SRB assay. Conditions: MDA-MB-468, 48 h. Summed up: (§2)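 Five-dose run from the sixty-line panel, at 10−4, 10−5, 10−6, 10−7 and 10−8 M. SRB-stain OD is read just before compound addition, after 48 hrs of exposure, and in vehicle controls, giving percentage growth; negative growth indicates cytotoxicity. GI50 is the concentration giving 50% reduction in net protein increase versus control cells. LC50 is the concentration lethal to 50% of cells.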

A further assay concerns BT-549. Nature of the assay: Cytotoxicity against human BT549 cells after 48 hrs by SRB assay. Conditions: BT-549, 48 h. Summed up: as §2
The subject of a further assay is T47D. Nature of the assay: Cytotoxicity against human T47D cells after 48 hrs by SRB assay. Summed up:
as §2

A further assay concerns MDA-MB-231. Nature of the assay: Cytotoxicity against human MDA-MB-231 cells after 48 hrs by SRB assay. Conditions: MDA-MB-231, 48 h. Summed up: as §2
For a further assay, the system named is MCF7. As to the kind of experiment: Cytotoxicity against human MCF7 cells after 48 hrs by SRB assay. Conditions: MCF7, 48 h. Summed up:
as §2

For the next assay, the system named is SN12C. As to the kind of experiment: Cytotoxicity against human SN12C cells after 48 hrs by SRB assay. In a few lines:
as §2

The test system of assay [7] is TK-10. Nature of the assay: Cytotoxicity against human TK10 cells after 48 hrs by SRB assay. Conditions: TK-10, 48 h. Summed up:
as §2

In assay [8] the test system is A498. Nature of the assay: Cytotoxicity against human A498 cells after 48 hrs by SRB assay. Conditions: A498, 48 h. Summed up: as §2
The subject of a further assay is RXF 393. Nature of the assay: Cytotoxicity against human RXF393 cells after 48 hrs by SRB assay. Conditions: RXF 393, 48 h. In a few lines: as §2
The next assay concerns SK-OV-3. Nature of the assay: Cytotoxicity against human SKOV3 cells after 48 hrs by SRB assay. Conditions: SK-OV-3, 48 h. Summed up: as §2
The subject of the next assay is 786-0. Nature of the assay: Cytotoxicity against human 786-0 cells after 48 hrs by SRB assay. Conditions: 786-0, 48 h. Summed up: as §2
Assay [9] in a line: Cytotoxicity against human NCI-ADR-RES cells after 48 hrs by SRB assay. Summed up:
as §2

The test system of a further assay is OVCAR-8. As to the kind of experiment: Cytotoxicity against human OVCAR8 cells after 48 hrs by SRB assay. Conditions: OVCAR-8, 48 h. Summed up:
as §2

Assay [10] can be described thus: Cytotoxicity against human OVCAR5 cells after 48 hrs by SRB assay. Conditions: OVCAR-5, 48 h. Summed up:
as §2

A further assay concerns IGROV-1. As to the kind of experiment: Cytotoxicity against human IGROV1 cells after 48 hrs by SRB assay. Conditions: IGROV-1, 48 h. Summed up:
as §2

The next assay deals with UACC-62. As to the kind of experiment: Cytotoxicity against human UACC62 cells after 48 hrs by SRB assay. Conditions: UACC-62, 48 h. Summed up:
as §2

A short description of assay [11]: Cytotoxicity against human UACC257 cells after 48 hrs by SRB assay. Conditions: UACC-257, 48 h. In a few lines:
as §2

The subject of the next assay is SK-MEL-2. As to the kind of experiment: Cytotoxicity against human SK-MEL-2 cells after 48 hrs by SRB assay. Conditions: SK-MEL-2, 48 h. Summed up: as §2
Another assay has as its system SK-MEL-5. Nature of the assay: Cytotoxicity against human SK-MEL-5 cells after 48 hrs by SRB assay. Conditions: SK-MEL-5, 48 h. Summed up:
as §2

The test system of a further assay is MDA-MB-435. Nature of the assay: Cytotoxicity against human MDA-MB-435 cells after 48 hrs by SRB assay. Conditions: MDA-MB-435, 48 h. Summed up:
as §2

Another assay relates to LOX IMVI. As to the kind of experiment: Cytotoxicity against human LOXIMVI cells after 48 hrs by SRB assay. Summed up: as §2
A further assay relates to SNB-19. Nature of the assay: Cytotoxicity against human SNB19 cells after 48 hrs by SRB assay. Conditions: SNB-19, 48 h. Summed up: as §2
For another assay, the system named is SF-295. As to the kind of experiment: Cytotoxicity against human SF295 cells after 48 hrs by SRB assay. Conditions: SF-295, 48 h. In a few lines:
as §2

The subject of the next assay is SW-620. As to the kind of experiment: Cytotoxicity against human SW620 cells after 48 hrs by SRB assay. Conditions: SW-620, 48 h. Summed up: as §2
A further assay concerns HCT-116. Nature of the assay: Cytotoxicity against human HCT116 cells after 48 hrs by SRB assay. Conditions: HCT-116, 48 h. Summed up:
as §2

Another assay has as its system COLO 205. As to the kind of experiment: Cytotoxicity against human COLO205 cells after 48 hrs by SRB assay. Conditions: COLO 205, 48 h. Summed up:
as §2

For another assay, the system named is NCI-H460. Nature of the assay: Cytotoxicity against human NCI-H460 cells after 48 hrs by SRB assay. Conditions: NCI-H460, 48 h. In a few lines: as §2
A further assay relates to NCI-H23. As to the kind of experiment: Cytotoxicity against human NCI-H23 cells after 48 hrs by SRB assay. Conditions: NCI-H23, 48 h. In a few lines: as §2
Assay [12] concerns NCI-H226. As to the kind of experiment: Cytotoxicity against human NCI-H226 cells after 48 hrs by SRB assay. Conditions: NCI-H226, 48 h. Summed up:
as §2

Another assay concerns HOP-62. As to the kind of experiment: Cytotoxicity against human HOP62 cells after 48 hrs by SRB assay. Conditions: HOP-62, 48 h. Summed up:
as §2

The subject of the next assay is K562. Nature of the assay: Cytotoxicity against human K562 cells after 48 hrs by SRB assay. Conditions: K562, 48 h. Summed up:
as §2

The next assay deals with SR. As to the kind of experiment: Cytotoxicity against human SR cells after 48 hrs by SRB assay. In a few lines: as §2
The mark [13] stands for this setting: read-out: LC50 (the source's name).

Some results are limits rather than exact numbers.

Take `COC(=O)c1ccc2c(c1)c(C=C1C(=O)N(C)C(=O)N(C)C1=O)cn2Cc1ccc(S(=O)(=O)c2ccccc2)cc1`: the inhibition of growth at 10 µM worked out at 88% in the assay on MDA-MB-468 [1]; 100% with TK-10 [2]; 83% with A498 [3]; 108% in [4]; 98% with NCI-H226 [5].
As to `CN1C(=O)C(=Cc2cn(Cc3ccc(C#N)cc3)c3ccccc23)C(=O)N(C)C1=O`, the inhibition of growth at 10 µM in the assay on MDA-MB-468 [1] is -71%; in the assay with TK-10 [2], 62%; with A498 [3], 68%; in assay [4] it was 6%; in the assay with NCI-H226 [5], -72%.
`COc1ccc(Cn2cc(C=C3C(=O)N(C)C(=O)N(C)C3=O)c3ccccc32)cc1`: the GI50 with MDA-MB-468 [6] came out at 0.04 µM; with BT-549, 4.94 µM; in the assay on T47D, 3.53 µM; with MDA-MB-231, 5.86 µM; in the assay on MCF7 it was 5.26 µM; in the assay on SN12C, 12.5 µM. In addition, the GI50 in the assay on TK-10 [7] stood at 0.1 µM; with A498 [8], 0.06 µM; in the assay on RXF 393, 14.8 µM; with SK-OV-3 it was 5.03 µM; with 786-0, 11.2 µM; in assay [9], 3.59 µM. Besides, the GI50 turned out to be 13.4 µM in the assay on OVCAR-8; 0.02 µM in [10]; 1.93 µM with IGROV-1; 0.9 µM with UACC-62; 1.54 µM in assay [11]; 2.78 µM in the assay on SK-MEL-2. Moreover, the GI50 in the assay on SK-MEL-5 amounted to 5.08 µM; in the assay on MDA-MB-435 it was 3.29 µM; in the assay on LOX IMVI it was 5.45 µM; in the assay on SNB-19, 15.8 µM; in the assay on SF-295 it was 1.54 µM; in the assay on SW-620 it was 6.89 µM. For the same compound, the GI50 was found to be 5.01 µM in the assay on HCT-116; 0.63 µM in the assay on COLO 205; 0.81 µM with NCI-H460; 4.67 µM in the assay on NCI-H23; 1.44 µM in the assay on NCI-H226 [12]; 6.22 µM with HOP-62. Further, the concentration for 50% growth inhibition (GI50) with K562 was 2.18 µM; in the assay on SR it was 5.43 µM. Besides, the LC50 in the assay on MDA-MB-468 [6] is 0.76 µM; with T47D, over 100 µM; with MCF7, over 100 µM; with A498 [8], 5.27 µM; in the assay on SK-OV-3, over 100 µM; in the assay with 786-0, over 100 µM. Further, the LC50 in the assay on UACC-62 is 68 µM; in the assay with SK-MEL-5, 64.4 µM; with MDA-MB-435, over 100 µM; in the assay with SNB-19, over 100 µM; in the assay with SF-295, over 100 µM; with HCT-116, over 100 µM. For the same compound, the LC50 in the assay on NCI-H23 was over 100 µM. The CC50 was over 100 µM in the assay on BT-549 (setting [13]); over 100 µM in the assay on MDA-MB-231 (setting [13]); over 100 µM in the assay with SN12C (setting [13]); 72.5 µM in the assay on TK-10 [7] (setting [13]); over 100 µM in assay [9] (setting [13]); 88.6 µM with OVCAR-8 (setting [13]). Besides, the CC50 was over 100 µM in assay [10] (setting [13]); over 100 µM in the assay with IGROV-1 (setting [13]); 38.2 µM in [11] (setting [13]); over 100 µM in the assay on LOX IMVI (setting [13]); over 100 µM in the assay on SW-620 (setting [13]); 45.3 µM in the assay on COLO 205 (setting [13]). Also, the CC50 in the assay with NCI-H460 (setting [13]) is 82.8 µM; with NCI-H226 [12] (setting [13]), 53.9 µM; in the assay on HOP-62 (setting [13]), over 100 µM; with K562 (setting [13]), over 100 µM. The LC50 (lethal concentration, 50%) in the assay on RXF 393 and in the assay with SR was over 100 µM each time. Moreover, the inhibition of growth at 10 µM with MDA-MB-468 [1] is -65%; with TK-10 [2], -12%; in the assay on A498 [3] it was -92%; in assay [4], -38%; with NCI-H226 [5] it was -55%.
In the case of `CN1C(=O)C(=Cc2cn(Cc3ccc(F)cc3)c3ccc(Cl)cc23)C(=O)N(C)C1=O`, the inhibition of growth at 10 µM was -70% with MDA-MB-468 [1]; 19% in the assay on TK-10 [2]; -95% in the assay on A498 [3]; -19% in [4]; -79% with NCI-H226 [5].
In the case of `CN1C(=O)C(=Cc2cn(Cc3ccccc3Br)c3ccccc23)C(=O)N(C)C1=O`, the inhibition of growth at 10 µM was 56% with MDA-MB-468 [1]; 105% with TK-10 [2]; 74% in the assay with A498 [3]; 75% in assay [4]; -32% with NCI-H226 [5].
On the same counts, the results for `COC(=O)c1ccc(Cn2cc(C=C3C(=O)N(C)C(=O)N(C)C3=O)c3cc(C(=O)OC)ccc32)cc1` are 99%, 113%, 105%, 98% and 88%.

The term GI50 denotes the concentration that inhibits growth by half. Broadly, the LC50 is the concentration that kills 50% of the test population. Higher therefore signals a less lethal substance.

The record behind these values is ChEMBL document CHEMBL3102840, “Synthesis and anti-proliferative activity of aromatic substituted 5-((1-benzyl-1H-indol-3-yl)methylene)-1,3-dimethylpyrimidine-2,4,6(1H,3H,5H)-trione analogs against human tumor cell lines” (2014).
